Data reported in ChEMBL document CHEMBL1671650, “In vitro activity and preclinical profile of TMC435350, a potent hepatitis C virus protease inhibitor” (Antimicrob Agents Chemother, 2009).
pEC50, pIC50, pKi: −log10 of the molar value. Active and inactive are the calls of the source.

Tests used:
[1] = system: Respiratory syncytial virus; test: Antiviral activity against Respiratory syncytial virus infected in human HeLa cells at 10 to 100 uM; assay type: functional, organism-based
Summary of the method: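 RSV (LO strain) in HeLa/M cells, tetrazolium-based colorimetric read-out. Highest concentration tested 10 to 100 μM.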

Hepatitis C virus [2] = test: Antiviral activity against Hepatitis C virus 1b infected in human HuH7 cells assessed as viral RNA level after 72 hrs by quantitative reverse transcriptase PCR; assay type: functional, organism-based, Hepacivirus hominis; details: genotype 1b, Huh-7, 72 h
Summary of the method: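 Replicon cells (Huh7-Luc at 3,000/well; con1b S2204I or 1a H77 P1496L/S2204I at 6,000/well) exposed to a dilution range for 72 h in 0.5% DMSO without G418. Lysates reverse transcribed 30 min at 42°C with an HCV 5′UTR primer and an RPL13A control. Inhibition from threshold-cycle difference versus mock; EC50 taken from the dose-response curve.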

Plasma = test: Initial plasma concentration in Sprague-Dawley rat at 4 mg/kg, iv; assay type: ADME, organism-based; parameters: dose 4 mg/kg, route intravenous; details: in vivo
Summary of the method: (§1)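 Male SPF Sprague-Dawley rats (200–300 g), n=3. Single slow i.v. tail-vein bolus at 4 mg/kg (2 ml/kg) in 20% hydroxypropyl-β-cyclodextrin, pH 8.0. Plasma sampled 7 min to 31 h, measured by LC-MS/MS (LLOQ 1 ng/ml). Noncompartmental analysis.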

[3] = Cytotoxicity against human HT1080 cells after 3 to 4 days by resazurin proliferation assay; assay type: cell-based, HT-1080
Summary of the method: (§2)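 Human cell lines in DMEM with 10% heat-inactivated FBS and 2 mM L-glutamine (replicon cells plus 0.75 mg/ml G418 in maintenance). Exposed to compound for 3 to 4 days; resazurin fluorescence read-out. CC50 from inhibition curves.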

[4] = Ratio of AUC (0 to 31 hrs) in Sprague-Dawley rat large intestine to AUC (0 to 31 hrs) in Sprague-Dawley rat plasma at 40 mg/kg, po administered as single dose; assay type: ADME, organism-based; parameters: dose 40 mg/kg, route oral; details: read-out: Ratio AUC
Summary of the method: (§3)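 Male specific-pathogen-free Sprague-Dawley rats (200–300 g), three per group, single gastric intubation at 2 ml/kg of a vitamin E TPGS–PEG 400 solution; food and water ad libitum. Plasma sampled 30 min to 31 h; tissues dissected from oral groups. LC-MS/MS (LLOQ 1 ng/ml plasma, 5 ng/g tissue); noncompartmental analysis; ratios from mean of three rats.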

[5] = Cytotoxicity against human Saos2 cells after 3 to 4 days by resazurin proliferation assay; assay type: cell-based, SAOS-2; summary of the method: as §2
[6] = Cmax in Sprague-Dawley rat plasma at 40 mg/kg, po upto 31 hrs by liquid chromatography-tandem mass spectrometry; assay type: ADME, organism-based; parameters: dose 40 mg/kg, route oral
Summary of the method: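 Male SPF Sprague-Dawley rats (200–300 g), three per group. Oral gavage at 40 mg/kg (2 ml/kg) in TPGS–PEG400 solution. Plasma sampled 0.5–31 h, measured by LC-MS/MS (LLOQ 1 ng/ml). Noncompartmental analysis.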

[7] = Inhibition of HCV 1a H77 NS3/4A protease using RetS1 as a substrate by fluorescence resonance energy transfer cleavage assay
PBMC = test: Cytostatic activity against human PBMC cells assessed as incorporation of [3H]thymidine; assay type: ADME, cell-based; details: read-out: CS50 (the source's name)
[8] = Cytotoxicity against human MT4 cells after 3 to 4 days by resazurin proliferation assay; assay type: cell-based; summary of the method: as §2
Hepatitis C virus [9] = test: microbe, parasite or virus in culture
[10] = Ratio of AUC (0 to 31 hrs) in Sprague-Dawley rat small intestine to AUC (0 to 31 hrs) in Sprague-Dawley rat plasma at 40 mg/kg, po administered as single dose; assay type: ADME, organism-based; parameters: dose 40 mg/kg, route oral; details: read-out: Ratio AUC; summary of the method: as §3
[11] = Ratio of AUC (0 to 31 hrs) in Sprague-Dawley rat thymus to AUC (0 to 31 hrs) in Sprague-Dawley rat plasma at 40 mg/kg, po administered as single dose; assay type: ADME, organism-based; parameters: dose 40 mg/kg, route oral; summary of the method: as §3
Cathepsin S = Cathepsin S (Homo sapiens, UniProt P25774); test: Inhibition of human cathepsin S in human JY cells assessed as p10 accumulation by fluorescence-based assay; assay type: cell-based
Cathepsin S, sequence (P25774 whole entry, the tested form may be a part): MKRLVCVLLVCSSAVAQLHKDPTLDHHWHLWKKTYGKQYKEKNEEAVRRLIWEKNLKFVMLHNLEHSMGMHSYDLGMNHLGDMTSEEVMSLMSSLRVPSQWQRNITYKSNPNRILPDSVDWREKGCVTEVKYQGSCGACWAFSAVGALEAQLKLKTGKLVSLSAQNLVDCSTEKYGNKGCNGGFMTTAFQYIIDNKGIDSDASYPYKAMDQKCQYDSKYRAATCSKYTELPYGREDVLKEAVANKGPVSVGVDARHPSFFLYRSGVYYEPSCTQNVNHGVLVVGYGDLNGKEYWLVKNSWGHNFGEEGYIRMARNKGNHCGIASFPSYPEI
Summary of the method: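 Cellular cathepsin S assay in the human JY B-cell line, read as invariant chain degradation (p10 fragment accumulation). Top concentration 10 μM.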

[12] = Cytotoxicity against staphylococcal enterotoxin B-stimulated human PBMC cells; assay type: cell-based
[13] = AUC (0 to 24 hrs) in Sprague-Dawley rat at 40 mg/kg, po; assay type: ADME, organism-based; parameters: time < 24 hr, dose 40 mg/kg, route oral; details: plasma
Summary of the method: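 Male specific-pathogen-free Sprague-Dawley rats (200-300 g), three per group; single gastric intubation of vitamin E TPGS-polyethylene glycol 400 solution at 2 ml/kg. Plasma taken from orbital plexus at 0.5, 1, 2, 4, 8, 24 and 31 h; LC-MS/MS (LLOQ 1 ng/ml); noncompartmental analysis; rats fed and watered ad libitum.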

[14] = Ratio of AUC (0 to 31 hrs) in Sprague-Dawley rat spleen to AUC (0 to 31 hrs) in Sprague-Dawley rat plasma at 40 mg/kg, po administered as single dose; assay type: ADME, organism-based; parameters: dose 40 mg/kg, route oral; summary of the method: as §3
[15] = Ratio of AUC (0 to 31 hrs) in Sprague-Dawley rat heart to AUC (0 to 31 hrs) in Sprague-Dawley rat plasma at 40 mg/kg, po administered as single dose; assay type: ADME, organism-based; parameters: dose 40 mg/kg, route oral; summary of the method: as §3
[16] = Cytotoxicity against human MRC5 cells after 3 to 4 days by resazurin proliferation assay; assay type: cell-based; summary of the method: as §2
[17] = Ratio of AUC (0 to 31 hrs) in Sprague-Dawley rat lung to AUC (0 to 31 hrs) in Sprague-Dawley rat plasma at 40 mg/kg, po administered as single dose; assay type: ADME, organism-based; parameters: dose 40 mg/kg, route oral; summary of the method: as §3
Hepatitis C virus [18] = test: Antiviral activity against HCV 1b infected in human HuH7 cells assessed as log reduction in viral RNA level at 5 nM after 9 days by qRT-PCR; assay type: functional, organism-based; details: Hepacivirus hominis, genotype 1b, Huh-7
Summary of the method: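 Nine-day assay: replicon cells at 500 cells/well without G418, compound alone or with IFN-α. Medium with compounds refreshed every 3 days; cells harvested on days 3, 6 and 9 at 37°C, 5% CO2. HCV RNA measured by qRT-PCR and normalized to RPL13A.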

[19] = Apparent volume of distribution at steady-state in Sprague-Dawley rat at 4 mg/kg, iv; assay type: ADME, organism-based; parameters: dose 4 mg/kg, route intravenous; details: in vivo; summary of the method: as §1
[20] = Cytotoxicity against human HuH7 cells infected with Hepatitis C virus subtype 1b after 3 to 4 days by resazurin proliferation assay; assay type: cell-based, Huh-7; summary of the method: as §2
Hepatitis B virus = test: Antiviral activity against Hepatitis B virus infected in human HepG2.2.15 cells at 10 to 100 uM by quantitative PCR; assay type: functional, organism-based; details: HepG2 2.2.15
Summary of the method: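 HBV replication in HepG2.2.15 cells, measured by quantitative PCR. Highest concentration tested 10 to 100 μM.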

[21] = Ratio of AUC (0 to 31 hrs) in Sprague-Dawley rat adrenal gland to AUC (0 to 31 hrs) in Sprague-Dawley rat plasma at 40 mg/kg, po administered as single dose; assay type: ADME, organism-based; parameters: dose 40 mg/kg, route oral; summary of the method: as §3
Hepatitis C virus [22] = test: microbe, parasite or virus in culture; remark: listed apart in the source
[23] = AUC (0 to 24 hrs) in Sprague-Dawley rat at 4 mg/kg, iv; assay type: ADME, organism-based; parameters: time < 24 hr, dose 4 mg/kg, route intravenous; details: plasma
Summary of the method: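 Male specific-pathogen-free Sprague-Dawley rats (200-300 g), n = 3; single slow tail-vein bolus of 20% 2-hydroxypropyl-β-cyclodextrin formulation (pH 8.0) at 2 ml/kg. Plasma sampled from orbital plexus at 7 min, 20 min, 1, 3, 8, 24 and 31 h; LC-MS/MS (LLOQ 1 ng/ml); noncompartmental analysis of individual plasma profiles.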

Yellow fever virus = test: Antiviral activity against Yellow fever virus 17D infected in green monkey veroE6 cells inhibition of virus-induced cytopathic effect at 10 to 100 uM; assay type: functional, organism-based; details: Vero
Summary of the method: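 Virus-induced cytopathic effect inhibition assay in VeroE6 cells with YFV-17D, with a known positive control in each run; tested up to a top concentration in the 10–100 µM range.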

COc1ccc2c(O[C@@H]3C[C@H]4C(=O)N[C@]5(C(=O)NS(=O)(=O)C6CC6)C[C@H]5/C=C\CCCCN(C)C(=O)[C@@H]4C3)cc(-c3nc(C(C)C)cs3)nc2c1C [SIMEPREVIR]
Activity [1]: inactive | pEC50 (Hepatitis C virus [2]): 7.89 | EC90 (Hepatitis C virus [2]): 0.0287 µM | Cp (Plasma): 3560 ng/mL | CC50 [3]: 16 µM | Kp [4]: 29 | CC50 [5]: 16 µM | Cmax [6]: 1430 ng/mL | pKi [7]: 9.30 | GI50 (PBMC): 10 µM | CC50 [8]: 16 µM | EC50 ratio (Hepatitis C virus [9]): 1.8 | Kp [10]: 128 | Kp [11]: 0.5 | pIC50 (Cathepsin S): 6.10 | CC50 [12]: 33 µM | AUC(0-t) at 24 h [13]: 7740 ng·h/mL | Kp [14]: 0.3 | Kp [15]: 0.5 | CC50 [16]: 16 µM | Kp [17]: 0.5 | Activity (Hepatitis C virus [18]): Active | Vd [19]: 5.3 L/kg | CC50 [20]: 47 µM | Activity (Hepatitis B virus): inactive | Kp [21]: 0.5 | EC50 ratio (Hepatitis C virus [22]): 1.4 | AUC(0-t) at 24 h [23]: 1740 ng·h/mL | Activity (Yellow fever virus): inactive
